From ChEMBL document CHEMBL1128518, “Synthesis and anti-HIV-1 activity of thio analogues of dihydroalkoxybenzyloxopyrimidines” (J Med Chem, 1995)

Tests used:
[1] = system: MT4; assay: Compound dose required to reduce the viability of mock-infected cells by 50%; type: functional; details: Homo sapiens
[2] = system: MT4; assay: Dose required to achieve 50% protection of MT-4 cells from HIV-1 induced cytopathogenicity; type: functional, cell-based; details: Homo sapiens
[3] = system: MT4; assay: Selectivity index calculated as the ratio between CC50 and EC50; type: functional
Summary of the method: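 Ratio CC50/EC50, both from MTT-read 4-day MT-4 assays (mock-infected and HIV-1 IIIB-infected, 100 CCID50) run in parallel.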

[4] = target: Human immunodeficiency virus type 1 reverse transcriptase (Human immunodeficiency virus 1, UniProt Q72547); assay: Dose required to inhibit HIV-1 recombinant reverse transcriptase (rRT) activity by 50%.; type: functional
Summary of the method: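 Highly purified recombinant HIV-1 RT, assayed for RNA-dependent DNA polymerase activity. Template-primer: poly(rC)-oligo(dG)12–18 at 0.5 OD260 units/mL, with [3H]dGTP (1 Ci/mmol). Incubated 20 min at 37 °C; acid-insoluble radioactivity counted on glass fiber filters. Value is the dose giving 50% inhibition; means of three experiments.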

[5] = system: MT4; assay: Compound dose required to reduce the viability of mock-infected cells by 50%.; type: functional; details: Homo sapiens
Summary of the method: (§1)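 Mock-infected MT-4 cells (1 × 10^4/well) exposed to serial compound concentrations, run in parallel with the antiviral assay, 4 days at 37 °C. Viability read by MTT; CC50 is the dose reducing viability by 50%. Means of three separate experiments.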

[6] = system: MT4; assay: Compound dose required to achieve 50% protection of MT-4 cells from HIV-1 induced cytopathogenicity.; type: functional, cell-based; details: Homo sapiens
Summary of the method: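 HIV-1 IIIB (100 CCID50/well) added to MT-4 cells (1 × 10^4/well) with or without serial compound concentrations; 4-day incubation at 37 °C. Viable cells counted by MTT; EC50 is the dose giving 50% protection from virus-induced cytopathogenicity. Means of three separate experiments.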

[7] = system: MT4; assay: Compound dose required to reduce the viability of mock-infected cells by 50%, as determined by the MTT method.; type: functional; details: Homo sapiens; summary of the method: as §1

Structure (SMILES) | CC50 [1] | EC50 [2] | SI [3] | IC50 [4] | CC50 [5] | EC50 [6] | CC50 [7]
Oc1cc(Cc2ccccc2)nc(SC2CCCC2)n1 | 147 µM | 1.7 µM | 86 | 2.8 µM | – | – | –
Cc1ccnc2c1NC(=O)c1cccnc1N2C1CC1 [NEVIRAPINE] | > 376 µM | 0.3 µM | >1250 | – | – | – | –
CC(C)SC1=N/C(=C/c2ccccc2)C(C)(C)C(=O)N1 | 20 µM | 3.6 µM | 5.5 | 4.3 µM | – | – | –
Cc1cn([C@H]2C[C@H](N=[N+]=[N-])[C@@H](CO)O2)c(=O)[nH]c1=O [ZIDOVUDINE] | > 20 µM | – | >2000 | – | – | – | –
Cc1cccc(Cc2cc(O)nc(SC(C)C)n2)c1 | 225 µM | 1.3 µM | 173 | 2.9 µM | – | – | –
Cc1cccc(Cc2nc(SC(C)C)nc(O)c2C)c1 | 100 µM | 1.3 µM | 77 | 2.5 µM | – | – | –
CSC1=N/C(=C/c2ccccc2)C(C)(C)C(=O)N1 | 160 µM | 3.1 µM | 53 | 6.1 µM | – | – | –
CC(C)CSC1=N/C(=C/c2ccccc2)C(C)(C)C(=O)N1 | 20 µM | 3.6 µM | 5.5 | 4.6 µM | – | – | –
CSc1nc(O)c(C)c(Cc2cccc(C)c2)n1 | 385 µM | 3 µM | 128 | 2.5 µM | – | – | –
CC(C)CSc1nc(O)cc(Cc2ccccc2)n1 | 186 µM | 5.1 µM | 36 | 9.4 µM | – | – | –
CC(C)=CCSc1nc(O)cc(Cc2cccc(C)c2)n1 | 193 µM | 13 µM | 15 | – | – | – | –
Cc1c(O)nc(SC2CCCCC2)nc1Cc1ccccc1 | > 318 µM | 0.6 µM | >530 | 4.3 µM | – | – | –
Cc1cccc(Cc2cc(O)nc(SC3CCCCC3)n2)c1 | > 318 µM | 1.5 µM | >212 | 2.6 µM | – | – | –
Cc1cccc(/C=C2/NC(=S)NC(=O)C2(C)C)c1 | 165 µM | > 165 µM | – | – | – | – | –
Cc1cccc(Cc2cc(O)nc(S)n2)c1 | – | – | – | > 10 µM | 258 µM | > 258 µM | –
CCC(C)SC1=N/C(=C/c2ccccc2)C(C)(C)C(=O)N1 (stereo not drawn) | 16 µM | 3.3 µM | 4.8 | 4.3 µM | – | – | –
Cc1cccc(Cc2cc(O)nc(SC3CCCC3)n2)c1 | > 333 µM | 1.2 µM | >278 | 2.6 µM | – | – | –
C=CCSc1nc(O)cc(Cc2cccc(C)c2)n1 | 188 µM | 3.6 µM | 52 | – | – | – | –
C/C=C/CSc1nc(O)cc(Cc2cccc(C)c2)n1 | 165 µM | 8 µM | 21 | – | – | – | –
Cc1cccc(/C=C2/N=C(SCC(C)C)NC(=O)C2(C)C)c1 | – | > 316 µM | – | – | – | – | > 316 µM
Cc1c(O)nc(S)nc1Cc1ccccc1 | 431 µM | > 108 µM | – | > 10 µM | – | – | –
CCC(C)SC1=N/C(=C/c2cccc(C)c2)C(C)(C)C(=O)N1 (stereo not drawn) | 25 µM | > 25 µM | – | – | – | – | –
Cc1cccc(Cc2nc(SC3CCCCC3)nc(O)c2C)c1 | > 304 µM | 0.6 µM | >506 | 1.3 µM | – | – | –

Structure (SMILES) | CC50 [1] | EC50 [2] | SI [3] | IC50 [4] | CC50 [5] | EC50 [6] | CC50 [7]
Cc1cccc(Cc2cc(O)nc(SCC(C)C)n2)c1 | 163 µM | 3.3 µM | 49 | 8.4 µM | – | – | –
CSc1nc(O)cc(Cc2ccccc2)n1 | > 431 µM | 34.5 µM | >12 | > 10 µM | – | – | –
CC(C)Sc1nc(O)cc(Cc2ccccc2)n1 | 332 µM | 7.7 µM | 43 | > 10 µM | – | – | –
CC1(C)C(=O)NC(=S)N/C1=C/c1ccccc1 | > 406 µM | > 406 µM | – | – | – | – | –
Cc1cccc(/C=C2/N=C(SC3CCCC3)NC(=O)C2(C)C)c1 | > 304 µM | > 304 µM | – | – | – | – | –
CCC(C)Sc1nc(O)cc(Cc2cccc(C)c2)n1 (stereo not drawn) | > 347 µM | 0.6 µM | >578 | 1.2 µM | – | – | –
CC1(C)C(=O)NC(SC2CCCC2)=N/C1=C/c1ccccc1 | 18 µM | 10 µM | 1.8 | > 10 µM | – | – | –
Cc1cccc(/C=C2/N=C(SC3CCCCC3)NC(=O)C2(C)C)c1 | > 292 µM | > 292 µM | – | – | – | – | –
CC1(C)C(=O)NC(SC2CCCCC2)=N/C1=C/c1ccccc1 | 91 µM | 9.1 µM | 10 | > 10 µM | – | – | –
CSc1nc(O)cc(Cc2cccc(C)c2)n1 | 317 µM | 17 µM | 19 | > 10 µM | – | – | –
CSc1nc(O)c(C)c(Cc2ccccc2)n1 | > 406 µM | 1.2 µM | >338 | 4.9 µM | – | – | –
Cc1cccc(Cc2nc(SCC(C)C)nc(O)c2C)c1 | 330 µM | 1.6 µM | 206 | 4.6 µM | – | – | –
Cc1c(O)nc(SCC(C)C)nc1Cc1ccccc1 | 130 µM | 0.8 µM | 162 | 2.2 µM | – | – | –
Oc1cc(Cc2ccccc2)nc(SC2CCCCC2)n1 | > 330 µM | 0.8 µM | – | 3 µM | – | – | –
CSC1=N/C(=C/c2cccc(C)c2)C(C)(C)C(=O)N1 | 5.2 µM | > 5.2 µM | – | – | – | – | –
Cc1c(O)nc(SC2CCCC2)nc1Cc1ccccc1 | > 333 µM | 0.6 µM | >555 | 3.4 µM | – | – | –
Cc1cccc(/C=C2/N=C(SC(C)C)NC(=O)C2(C)C)c1 | 69 µM | > 69 µM | – | – | – | – | –
CCC(C)Sc1nc(O)c(C)c(Cc2cccc(C)c2)n1 (stereo not drawn) | 100 µM | 1 µM | 100 | 2.7 µM | – | – | –
CCC(C)Sc1nc(O)c(C)c(Cc2ccccc2)n1 (stereo not drawn) | 86 µM | 0.6 µM | 140 | 2.4 µM | – | – | –
Cc1c(O)nc(SC(C)C)nc1Cc1ccccc1 | 140 µM | 1.8 µM | 77 | 2.5 µM | – | – | –
CCC(C)Sc1nc(O)cc(Cc2ccccc2)n1 (stereo not drawn) | 150 µM | 1.2 µM | 125 | 2.7 µM | – | – | –
Cc1cccc(Cc2nc(SC3CCCC3)nc(O)c2C)c1 | > 318 µM | 0.6 µM | >530 | 3.4 µM | – | – | –
Cc1cccc(Cc2nc(S)nc(O)c2C)c1 | 284 µM | > 102 µM | – | > 10 µM | – | – | –
